Experimental data reported in ChEMBL document CHEMBL1148376, “Synthesis, monoamine transporter binding properties, and behavioral pharmacology of a series of 3beta-(substituted phenyl)-2beta-(3'-substituted isoxazol-5-yl)tropanes” (J Med Chem, 2004).

Tests used:
[1] = target: T1, Norepinephrine transporter (Rattus norvegicus, UniProt Q9WTR4); assay: Binding affinity towards norepinephrine transporter was determined using [3H]nisoxetine radioligand.
Summary of the method: (§1)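 Competition binding at the NET with 0.5 nM [3H]nisoxetine (final concentration). Other procedures follow earlier published methods.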

[2] = target: T1, Norepinephrine transporter; assay: Inhibition of norepinephrine transporter (NET) determined using [3H]nisoxetine radioligand.; summary of the method: as §1
[3] = target: T2, Sodium-dependent serotonin transporter (Rattus norvegicus, UniProt P31652); assay: Binding affinity towards serotonin transporter 5-HTT was determined using [3H]paroxetine radioligand.
Summary of the method: (§2)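 Competition binding at the 5-HTT with 0.2 nM [3H]paroxetine (final concentration). Other procedures follow earlier published methods.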

[4] = target: T2, Sodium-dependent serotonin transporter; assay: Inhibitory concentration required to inhibit serotonin transporter 5-HTT was determined by using [3H]paroxetine radioligand; summary of the method: as §2
[5] = target: Sodium-dependent dopamine transporter (Rattus norvegicus, UniProt P23977); assay: Inhibitory concentration required to inhibit dopamine transporter DAT was determined by using [3H]WIN-35428 radioligand
Summary of the method: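 Competition binding at the DAT with 0.5 nM [3H]WIN35,428 (final concentration). Other procedures follow earlier published methods.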

Mus musculus [6] = assay: Percent change in locomotor activity in mice at 3 mg/kg i.p. in 1 h.; format: functional; conditions: route intraperitoneal
Summary of the method: (§3)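 Mice habituated 1/2 h to photocell activity chambers, then injected ip with compound homogenized in 0.5% methyl cellulose (10 mL/kg); vehicle controls; N = 5 or 6 per dose. Photobeam interruptions recorded in 10-min bins for 4 h, grouped into 1-h bins; one-way ANOVA with Newman-Keuls post hoc test (p < 0.05).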

Mus musculus [7] = assay: Percent change in locomotor activity in mice at 3 mg/kg i.p. in 2 h.; format: functional; conditions: route intraperitoneal; summary of the method: as §3
Mus musculus [8] = assay: Percent change in locomotor activity in mice at 3 mg/kg i.p. in 3 h.; format: functional; conditions: route intraperitoneal; summary of the method: as §3
Mus musculus [9] = assay: Percent change in locomotor activity in mice at 3 mg/kg i.p. in 4 h.; format: functional; conditions: route intraperitoneal; summary of the method: as §3
Mus musculus [10] = assay: Percent change from vehicle in locomotor activity in mice at 0.3 mg/kg (ip) in 1 h; format: functional
Mus musculus [11] = assay: Percent change from vehicle in locomotor activity in mice at 0.3 mg/kg (ip) in 2 h; format: functional
Mus musculus [12] = assay: Percent change from vehicle in locomotor activity in mice at 0.3 mg/kg (ip) in 3 h; format: functional
Mus musculus [13] = assay: Percent change from vehicle in locomotor activity in mice at 0.3 mg/kg (ip) in 4 h; format: functional
Mus musculus [14] = assay: Percent change in locomotor activity in mice at 1 mg/kg i.p. in 1 h.; format: functional; conditions: route intraperitoneal
Mus musculus [15] = assay: Percent change in locomotor activity in mice at 1 mg/kg i.p. in 2 h.; format: functional; conditions: route intraperitoneal; summary of the method: as §3
Mus musculus [16] = assay: Percent change locomotor activity in mice at 1 mg/kg i.p. in 3 h.; format: functional; conditions: route intraperitoneal; summary of the method: as §3
Mus musculus [17] = assay: Percent change in locomotor activity in mice at 1 mg/kg i.p. in 4 h.; format: functional; conditions: route intraperitoneal; summary of the method: as §3
Mus musculus [18] = organism: Mus musculus; assay: Effective dose for locomotor activity in mice in the peak hour.; format: functional
Mus musculus [19] = organism: Mus musculus; assay: Hour 1 ratio to cocaine was determined for locomotor activity in mice; format: functional
Rattus norvegicus [20] = assay: Drug discrimination effect of compound in rats, expressed as percent of rats choosing the cocaine lever at dose 1 mg/kg (ip); format: functional
Rattus norvegicus [21] = assay: Drug discrimination effect of compound in rats, expressed as percent of rats choosing the cocaine lever at dose 1.7 mg/kg (ip); format: functional
Rattus norvegicus [22] = assay: Drug discrimination effect of compound in rats, expressed as percent of rats choosing the cocaine lever at dose 3 mg/kg (ip); format: functional
Mus musculus [23] = assay: Percent change from vehicle in locomotor activity in mice at 10 mg/kg (ip) in 1 h; format: functional
Mus musculus [24] = assay: Percent change from vehicle in locomotor activity in mice at 10 mg/kg (ip) in 2 h; format: functional
Mus musculus [25] = assay: Percent change from vehicle in locomotor activity in mice at 10 mg/kg (ip) in 3 h; format: functional
Mus musculus [26] = assay: Percent change from vehicle in locomotor activity in mice at 10 mg/kg (ip) in 4 h; format: functional
Rattus norvegicus [27] = assay: Drug discrimination effect of compound in rats, expressed as percent of rats choosing the cocaine lever at dose 10 mg/kg (ip); format: functional
Rattus norvegicus [28] = assay: Drug discrimination effect of compound in rats, expressed as percent of rats choosing the cocaine lever at dose 5.6 mg/kg (ip); format: functional
Rattus norvegicus [29] = assay: Effective dose for drug discrimination effect in rat (ip); format: functional
Summary of the method: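 Cocaine-trained rat drug discrimination, FR10, 10-min sessions. Compound in 0.5% methyl cellulose given ip 15 min before session, usually to 7-8 rats per dose. Doses were raised from ≤20% to ≥80% cocaine-lever choice, capped at 30 mg/kg, >50% loss of pressing, or side effects.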

Sequence of Sodium-dependent dopamine transporter (P23977 whole entry): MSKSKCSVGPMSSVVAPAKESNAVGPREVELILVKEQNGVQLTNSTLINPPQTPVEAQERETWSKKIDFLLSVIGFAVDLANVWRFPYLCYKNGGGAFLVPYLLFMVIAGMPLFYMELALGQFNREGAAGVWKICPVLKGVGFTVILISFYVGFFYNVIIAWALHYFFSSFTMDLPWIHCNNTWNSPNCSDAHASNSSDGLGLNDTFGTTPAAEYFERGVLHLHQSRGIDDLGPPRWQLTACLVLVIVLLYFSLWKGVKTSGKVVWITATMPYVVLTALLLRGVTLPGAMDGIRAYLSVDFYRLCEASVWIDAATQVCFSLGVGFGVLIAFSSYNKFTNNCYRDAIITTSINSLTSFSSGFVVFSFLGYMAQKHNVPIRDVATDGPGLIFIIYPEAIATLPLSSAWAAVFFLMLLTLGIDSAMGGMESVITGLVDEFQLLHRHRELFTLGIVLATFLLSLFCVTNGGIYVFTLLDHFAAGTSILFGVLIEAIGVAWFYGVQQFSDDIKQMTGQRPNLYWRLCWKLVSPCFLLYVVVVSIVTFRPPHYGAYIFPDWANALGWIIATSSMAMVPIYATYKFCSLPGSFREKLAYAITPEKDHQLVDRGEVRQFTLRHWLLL
T2 sequence (P31652 whole entry): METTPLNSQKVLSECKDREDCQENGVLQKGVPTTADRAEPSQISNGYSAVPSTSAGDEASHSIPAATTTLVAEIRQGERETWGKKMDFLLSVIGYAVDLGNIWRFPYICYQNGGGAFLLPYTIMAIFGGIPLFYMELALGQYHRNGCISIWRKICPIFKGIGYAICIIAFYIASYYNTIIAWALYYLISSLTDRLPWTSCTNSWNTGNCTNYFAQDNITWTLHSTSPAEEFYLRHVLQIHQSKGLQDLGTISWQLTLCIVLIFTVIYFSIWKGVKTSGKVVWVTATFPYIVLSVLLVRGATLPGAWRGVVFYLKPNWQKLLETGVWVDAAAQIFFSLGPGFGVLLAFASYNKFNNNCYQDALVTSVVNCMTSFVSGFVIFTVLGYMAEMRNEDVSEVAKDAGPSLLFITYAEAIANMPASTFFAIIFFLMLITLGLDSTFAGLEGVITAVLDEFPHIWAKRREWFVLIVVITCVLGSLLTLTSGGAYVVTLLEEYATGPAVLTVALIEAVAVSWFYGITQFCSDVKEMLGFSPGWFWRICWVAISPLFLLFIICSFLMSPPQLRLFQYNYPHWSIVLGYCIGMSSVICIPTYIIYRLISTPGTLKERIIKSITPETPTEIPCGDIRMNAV
T1 sequence (Q9WTR4 whole entry): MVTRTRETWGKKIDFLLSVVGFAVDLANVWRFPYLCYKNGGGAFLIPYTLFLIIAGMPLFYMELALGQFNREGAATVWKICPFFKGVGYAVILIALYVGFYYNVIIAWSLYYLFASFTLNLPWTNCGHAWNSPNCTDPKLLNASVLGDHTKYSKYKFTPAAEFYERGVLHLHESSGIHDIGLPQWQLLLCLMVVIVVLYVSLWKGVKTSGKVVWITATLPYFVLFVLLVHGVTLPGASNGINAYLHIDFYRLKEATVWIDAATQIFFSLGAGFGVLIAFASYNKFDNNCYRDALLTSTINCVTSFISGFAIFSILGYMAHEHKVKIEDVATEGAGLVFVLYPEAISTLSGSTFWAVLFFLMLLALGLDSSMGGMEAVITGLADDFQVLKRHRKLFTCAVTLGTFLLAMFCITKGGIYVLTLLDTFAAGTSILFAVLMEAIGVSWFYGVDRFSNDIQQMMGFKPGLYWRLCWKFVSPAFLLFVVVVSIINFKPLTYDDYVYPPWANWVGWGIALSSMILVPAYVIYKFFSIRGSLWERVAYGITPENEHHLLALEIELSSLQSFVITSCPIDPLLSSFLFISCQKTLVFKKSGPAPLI

SMILES	Ki [1] [nM]	IC50 [2] [nM]	Ki [3] [nM]	IC50 [4] [nM]	IC50 [5] [nM]	Change (Mus musculus [6]) [%]	Change (Mus musculus [7]) [%]	Change (Mus musculus [8]) [%]	Change (Mus musculus [9]) [%]	Change (Mus musculus [14]) [%]	Change (Mus musculus [15]) [%]	Change (Mus musculus [16]) [%]	Change (Mus musculus [17]) [%]	ED50 (Mus musculus [18]) [mg/kg]	Ratio (Mus musculus [19])	Drug discrimination effect (Rattus norvegicus [22]) [%]	Change (Mus musculus [23]) [%]	Change (Mus musculus [24]) [%]	Change (Mus musculus [25]) [%]	Change (Mus musculus [26]) [%]	further results
Cc1ccc(C2CC3CCC(C2C(=O)OC(C)C)N3C)cc1 (stereo not drawn)	554	6090	1160	1930																	
CC(C)c1cc(C2C(c3ccc(Cl)cc3)CC3CCC2N3C)on1 (stereo not drawn)	575	954	211	2320	1.19	876	995	680	1745	370	632	188	-2	0.8	1.9	63					Change (Mus musculus [10]): 34%; Change (Mus musculus [11]): 41%; Change (Mus musculus [12]): -21%; Change (Mus musculus [13]): -39%; Drug discrimination effect (Rattus norvegicus [20]): 13%; Drug discrimination effect (Rattus norvegicus [21]): 25%
CN1C2CCC1C(c1cc(-c3ccc(F)cc3)no1)C(c1ccc(Cl)cc1)C2 (stereo not drawn)	553	918	660	7260	1.86	271	463	479	392	-26	38	-77	37	2.8	1.6	13	729	832	514	767	Drug discrimination effect (Rattus norvegicus [27]): 63%; Drug discrimination effect (Rattus norvegicus [28]): 43%
Cc1ccc(C2CC3CCC(C2c2cc(C(C)C)no2)N3C)cc1 (stereo not drawn)	1550	2520	3900	42900	4.5	329	241	207	70	-1	29	-20	24	4.7	0.9	25	637	532	765	576	Drug discrimination effect (Rattus norvegicus [27]): 86%; Drug discrimination effect (Rattus norvegicus [28]): 67%; ED50 (Rattus norvegicus [29]): 4.63 mg/kg
Cc1ccc(-c2cc(C3C(c4ccc(Cl)cc4)CC4CCC3N4C)on2)cc1 (stereo not drawn)	1030	1710	522	5740	4.09	23	153	265	119	8	44	-49	170	3.9	0.7	14	308	1034	1024	493	Drug discrimination effect (Rattus norvegicus [20]): 14%; Drug discrimination effect (Rattus norvegicus [27]): 88%; Drug discrimination effect (Rattus norvegicus [28]): 50%; ED50 (Rattus norvegicus [29]): 5.95 mg/kg
Cc1ccc(C2CC3CCC(C2c2cc(C(C)(C)C)no2)N3C)cc1 (stereo not drawn)	1820	3330	26000	295000	26																
CN1C2CCC1C(c1cc(-c3ccc(Cl)cc3)no1)C(c1ccc(Cl)cc1)C2 (stereo not drawn)	3790	5290		> 76000	6.42	59	237	298	389	15	19	74	39	3.6	0.4	13	166	612	838	1372	Drug discrimination effect (Rattus norvegicus [20]): 0%; Drug discrimination effect (Rattus norvegicus [27]): 50%; Drug discrimination effect (Rattus norvegicus [28]): 0%
CN1C2CCC1C(c1cc(C(C)(C)C)no1)C(c1ccc(Cl)cc1)C2 (stereo not drawn)	3810	6320	3350	36800	7.31	112	204	206	-29	41	103	135	33	4	0.9	50	388	769	1272	229	Drug discrimination effect (Rattus norvegicus [20]): 0%; Drug discrimination effect (Rattus norvegicus [27]): 83%; Drug discrimination effect (Rattus norvegicus [28]): 88%; ED50 (Rattus norvegicus [29]): 3.04 mg/kg
Cc1ccc(C2CC3CCC(C2c2cc(-c4ccccc4)no2)N3C)cc1 (stereo not drawn)	239	398	465	5110	1.58	244	369	283	329	48	139	89	154	2.5	1.2	0	526	663	363	141	Drug discrimination effect (Rattus norvegicus [27]): 86%; Drug discrimination effect (Rattus norvegicus [28]): 75%; ED50 (Rattus norvegicus [29]): 4.88 mg/kg
COc1ccc(-c2cc(C3C(c4ccc(Cl)cc4)CC4CCC3N4C)on2)cc1 (stereo not drawn)	454	762	535	5880	1.57	197	481	662	335	0	51	101	-21	3.7	1.2	0	521	1337	2830	2120	Drug discrimination effect (Rattus norvegicus [20]): 0%; Drug discrimination effect (Rattus norvegicus [27]): 50%; Drug discrimination effect (Rattus norvegicus [28]): 43%
CN1C2CCC1C(C(=O)Oc1ccccc1)C(c1ccc(Cl)cc1)C2 (stereo not drawn)	213	2340	1780	2960																	
CN1C2CC[C@@H]1C[C@H](c1ccc(Cl)cc1)C2c1cc(-c2ccccc2)no1 (stereo partly drawn)	220	2420	305	504		331	456	377	378	11	27	45	76	3.4	1.1	29	513	402	485	924	Drug discrimination effect (Rattus norvegicus [27]): 75%; Drug discrimination effect (Rattus norvegicus [28]): 63%; ED50 (Rattus norvegicus [29]): 4.73 mg/kg
